What was measured:
[1] = biological target: Aldo-keto reductase family 1 member B1 (Bos taurus) (UniProt P16116); test: in vitro inhibition of aldose reductase in partially purified bovine lens preparation at a concentration of 10e -6M.
[2] = tested on: Rattus norvegicus; test: (§1) In vivo inhibition of galactitol accumulation in the sciatic nerve of rats fed 20% galactose for 4 day at 95 mg/kg/day dose; NS= No Significant inhibition of polyol accumulation; format: functional, organism-based
[3] = tested on: Rattus norvegicus; test: as §1; format: functional, organism-based; remark: listed apart in the source
[4] = biological target: Aldo-keto reductase family 1 member B1 (Bos taurus) (UniProt P16116); test: In vitro inhibition of aldose reductase in partially purified bovine lens preparation at a concentration of 4*10e -8M.
Method in brief: (§2)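 Enzyme from bovine lens, partially purified by the cited method with the final chromatographic step omitted. DL-Glyceraldehyde was the substrate. Test compounds were run in duplicate at 1×10⁻⁵, 1×10⁻⁶, 1×10⁻⁷ or 4×10⁻⁸ M. Values are % inhibition of enzymatic activity.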

[5] = tested on: Rattus norvegicus; test: In vivo inhibition of galactitol accumulation in the diaphragm of rats fed 20% galactose for 4 day at 102 mg/kg/day dose; format: functional
Method in brief: (§3)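 Male Sprague-Dawley rats (50–70 g) in groups of six were fed chow with 20% (w/w) galactose. Controls received 20% glucose instead. Test compound was mixed into the diet, and dose was calculated from actual food intake. Rats were killed by decapitation after 4 days. Result is % lowering of tissue galactitol versus galactose-fed controls, as the mean of six animals, compared by Dunnett's multiple comparison.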

[6] = biological target: Aldo-keto reductase family 1 member B1 (Bos taurus) (UniProt P16116); test: In vitro inhibition of Aldose reductase in partially purified bovine lens preparation at a concentration of 10e -7M.; method in brief: as §2
[7] = tested on: Rattus norvegicus; test: In vivo inhibition of galactitol accumulation in the sciatic nerve of rats fed 20% galactose for 4 day at 101 mg/kg/day dose; NS = No Significant inhibition of polyol accumulation; format: functional, organism-based; method in brief: as §3
[8] = biological target: Aldo-keto reductase family 1 member B1 (Bos taurus) (UniProt P16116); test: In vitro inhibition of Aldose reductase in partially purified bovine lens preparation at a concentration of 4*10e -8M.; method in brief: as §2
[9] = tested on: Rattus norvegicus; test: In vivo inhibition of galactitol accumulation in the diaphragm of rats fed 20% galactose for 4 day at 101 mg/kg/day dose; format: functional; method in brief: as §3
[10] = biological target: Aldo-keto reductase family 1 member B1 (Bos taurus) (UniProt P16116); test: In vitro inhibition of aldose reductase in partially purified bovine lens preparation at a concentration of 10e -5M.; conditions: in the assay text read “10e -6M” for “10e -5M”; method in brief: as §2
[11] = tested on: Rattus norvegicus; test: In vivo inhibition of galactitol accumulation in the diaphragm of rats fed 20% galactose for 4 day at 99 mg/kg/day dose; NS = No Significant inhibition of polyol accumulation; format: functional, organism-based; method in brief: as §3
[12] = tested on: Rattus norvegicus; test: In vivo inhibition of galactitol accumulation in the sciatic nerve of rats fed 20% galactose for 4 day at 99 mg/kg/day dose; NS = No Significant inhibition of polyol accumulation; format: functional, organism-based
[13] = biological target: Aldo-keto reductase family 1 member B1 (Bos taurus) (UniProt P16116); test: In vitro inhibition of aldose reductase in partially purified bovine lens preparation at a concentration of 10e -7M.; method in brief: as §2
[14] = tested on: Rattus norvegicus; test: In vivo inhibition of galactitol accumulation in the sciatic nerve of rats fed 20% galactose for 4 day at 95 mg/kg/day dose; format: functional
[15] = tested on: Rattus norvegicus; test: In vivo inhibition of galactitol accumulation in the diaphragm of rats fed 20% galactose for 4 day at 95 mg/kg/day dose; format: functional; method in brief: as §3
[16] = tested on: Rattus norvegicus; test: In vivo inhibition of galactitol accumulation in the diaphragm of rats fed 20% galactose for 4 day at 101 mg/kg/day dose; NS = No Significant inhibition of polyol accumulation; format: functional, organism-based; method in brief: as §3
[17] = biological target: Aldo-keto reductase family 1 member B1 (Bos taurus) (UniProt P16116); test: In vitro inhibition of aldose reductase in partially purified bovine lens preparation at a concentration of 10e-6 M.; method in brief: as §2

Row | inhibition [4] | inhibition [13] | SMILES | Lowering [2] | Lowering [3] | further results
1 | 32% |  | COc1ccc(Cn2c(=O)n(CC(=O)O)c(=O)c3cc(Br)ccc32)cc1Br |  | Not significant | Lowering [5]: 24%
2 | 55% | 76% | O=C(O)Cn1c(=O)c2ccc(Cl)cc2n(Cc2ccc(Br)cc2F)c1=O |  |  | Lowering [14]: 42%; Lowering [15]: 74%
3 | 53% | 77% | O=C(O)Cn1c(=O)c2cccc(F)c2n(Cc2ccc(Br)cc2F)c1=O |  |  | Lowering [14]: 49%; Lowering [15]: 70%
4 | 20% | 30% | O=C(O)Cn1c(=O)c2cc(Br)ccc2n(Cc2ccc(F)c(F)c2)c1=O |  | Not significant | Lowering [5]: 40%
5 |  | 13% | CCc1nc2ccc(Br)cc2c(=O)n1CC(=O)O |  |  | Lowering [16]: Not significant; inhibition [17]: 57%; Lowering [7]: Not significant
6 | 11% | 31% | COc1ccc(Cn2c(=O)n(CC(=O)O)c(=O)c3cc(Br)ccc32)cc1 | Not significant | Not significant | 

The remaining lines, values behind:

Row | SMILES | inhibition [4] | inhibition [13] | Lowering [2] | Lowering [3] | further results
7 | C=CCn1c(=O)n(CC(=O)O)c(=O)c2cc(Br)ccc21 |  |  | Not significant | Not significant | inhibition [1]: 31%
8 | O=C(O)Cn1c2ccc([N+](=O)[O-])cc2c(=O)n1Cc1ccc(Br)cc1F |  |  |  |  | inhibition [6]: 60%; Lowering [7]: Not significant; inhibition [8]: 36%; Lowering [9]: 22%
9 | O=C(O)Cn1c(=O)[nH]c2ccc(Br)cc2c1=O |  |  |  |  | inhibition [10]: 64%
10 | O=C(O)Cn1c(=O)c2cc(Br)ccc2n(Cc2ccc(C(F)(F)F)cc2)c1=O |  |  | Not significant | Not significant | inhibition [1]: 54%
11 | O=C(O)Cn1c(=O)c2cc(Br)ccc2n(C(=O)c2ccccc2)c1=O |  |  | Not significant | Not significant | inhibition [1]: 46%
12 | O=C(O)Cn1c(=O)n(Cc2ccc(Cl)c(Cl)c2)c(=O)c2c3c(sc21)CCCC3 | 63% | 89% |  |  | Lowering [11]: Not significant; Lowering [12]: Not significant
13 | O=C(O)Cn1c2ccc(Cl)cc2c(=O)n1Cc1ccc(Cl)c(Cl)c1 | 34% | 63% |  |  | Lowering [16]: Not significant; Lowering [7]: Not significant
14 | O=C(O)CN1C(=O)c2cc(Cl)ccc2N(Cc2ccc(Br)cc2F)[S+]1[O-] (stereo not given) | 8% | 21% | Not significant | Not significant | 
15 | O=C(O)Cn1c(=O)c2cc(Cl)ccc2n(Cc2ccc(Cl)c(Cl)c2)c1=O | 29% | 71% |  |  | Lowering [14]: 72%; Lowering [15]: 83%
16 | Cn1c(=O)n(CC(=O)O)c(=O)c2cc(Cl)ccc21 |  |  |  |  | inhibition [10]: 60%
17 | O=C(O)Cn1c(=O)c2ccccc2n(-c2ccccc2)c1=O |  |  |  |  | inhibition [10]: 45%
18 | O=C(O)Cn1c(=O)c2cc([N+](=O)[O-])ccc2n(Cc2ccc(Br)cc2F)c1=O | 38% | 71% | Not significant | Not significant | 
19 | Cc1c(C)n(Cc2ccc(Cl)c(Cl)c2)c(=O)n(CC(=O)O)c1=O | 28% | 39% |  |  | Lowering [11]: Not significant; inhibition [1]: 83%; Lowering [12]: Not significant
20 | O=C(O)Cn1c(=O)c2cc(Br)ccc2n(CCc2ccccc2)c1=O |  |  | Not significant | Not significant | inhibition [10]: 34%
21 | O=C(O)Cn1c(=O)c2c(Cl)cccc2n(Cc2ccc(Br)cc2F)c1=O | 33% | 70% |  | Not significant | Lowering [15]: 46%
22 | O=C(O)CN1CN(Cc2ccc(Cl)c(Cl)c2)C(=O)c2cc(Cl)ccc21 | 54% | 87% |  | Not significant | Lowering [9]: 29%

Source: ChEMBL document CHEMBL1125678, “Quinazolineacetic acids and related analogues as aldose reductase inhibitors” (J Med Chem, 1991)
